In ChEMBL document CHEMBL1137730, “Synthesis and antiparasitic and antifungal evaluation of 2'-arylsubstituted-1H,1'H-[2,5']bisbenzimidazolyl-5-carboxamidines” (Eur J Med Chem, 2009):
≈ marks a conversion by molar mass, not a printed value.

Assays:
[1] = tested on: Pichia kudriavzevii; experiment: Antifungal activity against Candida krusei ATCC 6258 by macro-broth dilution method; assay type: functional
How it was run: (§1)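 Macro-broth (tube) dilution; compounds and reference drugs dissolved in water or 40% DMSO-water as 400 µg/mL stock, brought to 100 µg/mL in the first tube by 4-fold dilution with culture medium and fungal suspension. Result reported as MIC.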

[2] = tested on: Trypanosoma cruzi; experiment: Antiparasitic activity against Trypanosoma cruzi Tulahuen C4 containing lacz gene at 0.81 ug/ml; assay type: functional; conditions: Tulahen C4
[3] = tested on: Plasmodium falciparum; experiment: Antiparasitic activity against Plasmodium falciparum K1; assay type: functional, organism-based
[4] = tested on: Leishmania donovani; experiment: Antiparasitic activity against Leishmania donovani MHOM-ET/67/L82 at 4.85 ug/ml; assay type: functional
[5] = tested on: Candida albicans; experiment: Antifungal activity against Candida albicans ATCC 10231 by macro-broth dilution method; assay type: functional; how it was run: as §1
[6] = tested on: Leishmania donovani; experiment: Antiparasitic activity against Leishmania donovani MHOM-ET/67/L82 at 0.81 ug/ml; assay type: functional
[7] = tested on: L6; experiment: Cytotoxicity against rat L6 cells by alamar blue assay; assay type: cell-based
How it was run: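 Rat L-6 myoblasts in culture; viability read by Alamar Blue.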

[8] = tested on: Trypanosoma cruzi; experiment: Antiparasitic activity against Trypanosoma cruzi Tulahuen C4 containing lacz gene at 4.85 ug/ml; assay type: functional; conditions: Tulahen C4
[9] = tested on: Trypanosoma brucei rhodesiense; experiment: Antiparasitic activity against Trypanosoma brucei rhodesiense STIB900; assay type: functional, organism-based

Structure (SMILES)	MIC [1] [µg/mL]	inhibition at 0.81 µg/mL [2] [%]	IC50 [3] [µg/mL]	inhibition at 4.85 µg/mL [4] [%]	MIC [5] [µg/mL]	inhibition at 0.81 µg/mL [6] [%]	IC50 [7] [µg/mL]	inhibition at 4.85 µg/mL [8] [%]	IC50 [9] [µg/mL]
N=C(N)c1ccc2[nH]c(-c3ccc4nc(-c5ccccc5F)[nH]c4c3)nc2c1	12.5 (≈ 33.7 µM)	≤ 50	0.007 (≈ 0.0189 µM)	≤ 70	12.5 (≈ 33.7 µM)	≤ 50	26.8 (≈ 72.4 µM)	≤ 70	0.08 (≈ 0.216 µM)
N=C(N)c1ccc2[nH]c(-c3ccc4nc(-c5ccc(OCc6ccccc6)c(OCc6ccccc6)c5)[nH]c4c3)nc2c1	50 (≈ 88.6 µM)	≤ 50	0.061 (≈ 0.108 µM)	≤ 70	25 (≈ 44.3 µM)	≤ 50	> 90	≤ 70	1.06 (≈ 1.88 µM)
N=C(N)c1ccc2[nH]c(-c3ccc4nc(-c5ccccc5Oc5ccc(Cl)cc5)[nH]c4c3)nc2c1	50 (≈ 104 µM)	≤ 50	0.193 (≈ 0.403 µM)	≤ 70	50 (≈ 104 µM)	≤ 50	> 90	≤ 70	–
N=C(N)c1ccc2[nH]c(-c3ccc4nc(-c5ccc6ccccc6c5)[nH]c4c3)nc2c1	25 (≈ 62.1 µM)	≤ 50	0.016 (≈ 0.0398 µM)	≤ 70	6.25 (≈ 15.5 µM)	≤ 50	34.7 (≈ 86.2 µM)	≤ 70	0.389 (≈ 0.967 µM)
N=C(N)c1ccc2[nH]c(-c3ccc4nc(-c5ccc(O)cc5)[nH]c4c3)nc2c1	–	–	0.013 (≈ 0.0353 µM)	–	0.78 (≈ 2.12 µM)	–	4.2 (≈ 11.4 µM)	–	0.017 (≈ 0.0461 µM)
N=C(N)c1ccc2[nH]c(-c3ccc4nc(-c5ccc(F)c(F)c5)[nH]c4c3)nc2c1	25 (≈ 64.4 µM)	≤ 50	0.015 (≈ 0.0386 µM)	≤ 70	25 (≈ 64.4 µM)	≤ 50	29.8 (≈ 76.7 µM)	≤ 70	0.33 (≈ 0.85 µM)
N=C(N)c1ccc2[nH]c(-c3ccc4nc(-c5ccc(F)cc5)[nH]c4c3)nc2c1	12.5 (≈ 33.7 µM)	≤ 50	0.01 (≈ 0.027 µM)	≤ 70	25 (≈ 67.5 µM)	≤ 50	2.48 (≈ 6.7 µM)	≤ 70	0.04 (≈ 0.108 µM)
CC(C)(C)c1ccc(-c2nc3ccc(-c4nc5cc(C(=N)N)ccc5[nH]4)cc3[nH]2)cc1	12.5 (≈ 30.6 µM)	≤ 50	0.031 (≈ 0.0759 µM)	≤ 70	1.56 (≈ 3.82 µM)	≤ 50	13 (≈ 31.8 µM)	≤ 70	1.06 (≈ 2.59 µM)
CC(C)(C)c1cccc(-c2nc3ccc(-c4nc5cc(C(=N)N)ccc5[nH]4)cc3[nH]2)c1O	6.25 (≈ 14.7 µM)	≤ 50	0.211 (≈ 0.497 µM)	≤ 70	3.12 (≈ 7.35 µM)	≤ 50	13.4 (≈ 31.6 µM)	≤ 70	–
N=C(N)c1ccc2[nH]c(-c3ccc4nc(-c5cc(C(F)(F)F)ccc5Cl)[nH]c4c3)nc2c1	–	≤ 50	0.064 (≈ 0.141 µM)	≤ 70	–	≤ 50	31.8 (≈ 69.9 µM)	≤ 70	–
N=C(N)c1ccc2[nH]c(-c3ccc4nc(-c5cc(C(F)(F)F)cc(C(F)(F)F)c5)[nH]c4c3)nc2c1	25 (≈ 51.2 µM)	≤ 50	0.63 (≈ 1.29 µM)	≤ 70	50 (≈ 102 µM)	≤ 50	76.8 (≈ 157 µM)	≤ 70	–
N=C(N)c1ccc2[nH]c(-c3ccc4nc(-c5ccc(OCc6ccccc6)cc5)[nH]c4c3)nc2c1	25 (≈ 54.5 µM)	≤ 50	0.017 (≈ 0.0371 µM)	≤ 70	12.5 (≈ 27.3 µM)	≤ 50	17.4 (≈ 37.9 µM)	≤ 70	0.81 (≈ 1.77 µM)
COc1ccc(Oc2ccc(-c3nc4ccc(-c5nc6cc(C(=N)N)ccc6[nH]5)cc4[nH]3)cc2)cc1OC	6.25 (≈ 12.4 µM)	≤ 50	0.015 (≈ 0.0297 µM)	≤ 70	3.12 (≈ 6.18 µM)	≤ 50	29.4 (≈ 58.3 µM)	≤ 70	0.036 (≈ 0.0714 µM)
COc1ccc(-c2nc3ccc(-c4nc5cc(C(=N)N)ccc5[nH]4)cc3[nH]2)cc1OC	25 (≈ 60.6 µM)	≤ 50	0.008 (≈ 0.0194 µM)	≤ 70	25 (≈ 60.6 µM)	≤ 50	> 90	≤ 70	0.06 (≈ 0.145 µM)
COc1cc(-c2nc3ccc(-c4nc5cc(C(=N)N)ccc5[nH]4)cc3[nH]2)ccc1OCc1ccccc1	50 (≈ 102 µM)	≤ 50	0.023 (≈ 0.0471 µM)	≤ 70	25 (≈ 51.2 µM)	≤ 50	19.8 (≈ 40.5 µM)	≤ 70	0.57 (≈ 1.17 µM)
N=C(N)c1ccc2[nH]c(-c3ccc4nc(-c5cc(F)ccc5Oc5ccc(Cl)cc5)[nH]c4c3)nc2c1	50 (≈ 101 µM)	≤ 50	0.634 (≈ 1.28 µM)	≤ 70	50 (≈ 101 µM)	≤ 50	> 90	≤ 70	–
N=C(N)c1ccc2[nH]c(-c3ccc4nc(-c5ccc(Oc6ccc(Cl)cc6)cc5)[nH]c4c3)nc2c1	25 (≈ 52.2 µM)	≤ 50	0.028 (≈ 0.0585 µM)	≤ 70	25 (≈ 52.2 µM)	≤ 50	46 (≈ 96 µM)	≤ 70	0.708 (≈ 1.48 µM)
N=C(N)c1ccc2[nH]c(-c3ccc4nc(-c5cccc6ccccc56)[nH]c4c3)nc2c1	12.5 (≈ 31.1 µM)	≤ 50	0.016 (≈ 0.0398 µM)	≤ 70	0.78 (≈ 1.94 µM)	≤ 50	8.72 (≈ 21.7 µM)	≤ 70	0.48 (≈ 1.19 µM)
COc1ccc(-c2nc3ccc(-c4nc5cc(C(=N)N)ccc5[nH]4)cc3[nH]2)cc1	–	–	0.015 (≈ 0.0392 µM)	–	> 100	–	10 (≈ 26.1 µM)	–	0.009 (≈ 0.0235 µM)
COc1cc(OC)cc(-c2nc3ccc(-c4nc5cc(C(=N)N)ccc5[nH]4)cc3[nH]2)c1	50 (≈ 121 µM)	≤ 50	0.017 (≈ 0.0412 µM)	≤ 70	50 (≈ 121 µM)	≤ 50	25.5 (≈ 61.8 µM)	≤ 70	0.59 (≈ 1.43 µM)
OC(Cn1cncn1)(Cn1cncn1)c1ccc(F)cc1F [FLUCONAZOLE]	25 (≈ 81.6 µM)	–	–	–	0.78 (≈ 2.55 µM)	–	–	–	–
Nc1nc(N)nc(Nc2ccc([As]3SCC(CO)S3)cc2)n1 (stereo unspecified) [MELARSOPROL]	–	–	–	–	–	–	–	–	0.003
